Measurements taken from ChEMBL document CHEMBL3797186, “Single Residue Substitutions That Confer Voltage-Gated Sodium Ion Channel Subtype Selectivity in the NaV1.7 Inhibitory Peptide GpTx-1” (J Med Chem, 2016).
Positions of bridges follow the written chain, without caps; N, C: chain ends. Residues, ends and D or L forms follow the SMILES beside them.

Molecular target: Sodium channel protein type 9 subunit alpha (Homo sapiens, UniProt Q15858)
Assay: Inhibition of human Nav1.7 expressed in HEK293 cells assessed as inward peak current by ion-works quattro patch clamp electrophysiology method
Assay type: cell-based

Chain of Sodium channel protein type 9 subunit alpha (Q15858 whole entry): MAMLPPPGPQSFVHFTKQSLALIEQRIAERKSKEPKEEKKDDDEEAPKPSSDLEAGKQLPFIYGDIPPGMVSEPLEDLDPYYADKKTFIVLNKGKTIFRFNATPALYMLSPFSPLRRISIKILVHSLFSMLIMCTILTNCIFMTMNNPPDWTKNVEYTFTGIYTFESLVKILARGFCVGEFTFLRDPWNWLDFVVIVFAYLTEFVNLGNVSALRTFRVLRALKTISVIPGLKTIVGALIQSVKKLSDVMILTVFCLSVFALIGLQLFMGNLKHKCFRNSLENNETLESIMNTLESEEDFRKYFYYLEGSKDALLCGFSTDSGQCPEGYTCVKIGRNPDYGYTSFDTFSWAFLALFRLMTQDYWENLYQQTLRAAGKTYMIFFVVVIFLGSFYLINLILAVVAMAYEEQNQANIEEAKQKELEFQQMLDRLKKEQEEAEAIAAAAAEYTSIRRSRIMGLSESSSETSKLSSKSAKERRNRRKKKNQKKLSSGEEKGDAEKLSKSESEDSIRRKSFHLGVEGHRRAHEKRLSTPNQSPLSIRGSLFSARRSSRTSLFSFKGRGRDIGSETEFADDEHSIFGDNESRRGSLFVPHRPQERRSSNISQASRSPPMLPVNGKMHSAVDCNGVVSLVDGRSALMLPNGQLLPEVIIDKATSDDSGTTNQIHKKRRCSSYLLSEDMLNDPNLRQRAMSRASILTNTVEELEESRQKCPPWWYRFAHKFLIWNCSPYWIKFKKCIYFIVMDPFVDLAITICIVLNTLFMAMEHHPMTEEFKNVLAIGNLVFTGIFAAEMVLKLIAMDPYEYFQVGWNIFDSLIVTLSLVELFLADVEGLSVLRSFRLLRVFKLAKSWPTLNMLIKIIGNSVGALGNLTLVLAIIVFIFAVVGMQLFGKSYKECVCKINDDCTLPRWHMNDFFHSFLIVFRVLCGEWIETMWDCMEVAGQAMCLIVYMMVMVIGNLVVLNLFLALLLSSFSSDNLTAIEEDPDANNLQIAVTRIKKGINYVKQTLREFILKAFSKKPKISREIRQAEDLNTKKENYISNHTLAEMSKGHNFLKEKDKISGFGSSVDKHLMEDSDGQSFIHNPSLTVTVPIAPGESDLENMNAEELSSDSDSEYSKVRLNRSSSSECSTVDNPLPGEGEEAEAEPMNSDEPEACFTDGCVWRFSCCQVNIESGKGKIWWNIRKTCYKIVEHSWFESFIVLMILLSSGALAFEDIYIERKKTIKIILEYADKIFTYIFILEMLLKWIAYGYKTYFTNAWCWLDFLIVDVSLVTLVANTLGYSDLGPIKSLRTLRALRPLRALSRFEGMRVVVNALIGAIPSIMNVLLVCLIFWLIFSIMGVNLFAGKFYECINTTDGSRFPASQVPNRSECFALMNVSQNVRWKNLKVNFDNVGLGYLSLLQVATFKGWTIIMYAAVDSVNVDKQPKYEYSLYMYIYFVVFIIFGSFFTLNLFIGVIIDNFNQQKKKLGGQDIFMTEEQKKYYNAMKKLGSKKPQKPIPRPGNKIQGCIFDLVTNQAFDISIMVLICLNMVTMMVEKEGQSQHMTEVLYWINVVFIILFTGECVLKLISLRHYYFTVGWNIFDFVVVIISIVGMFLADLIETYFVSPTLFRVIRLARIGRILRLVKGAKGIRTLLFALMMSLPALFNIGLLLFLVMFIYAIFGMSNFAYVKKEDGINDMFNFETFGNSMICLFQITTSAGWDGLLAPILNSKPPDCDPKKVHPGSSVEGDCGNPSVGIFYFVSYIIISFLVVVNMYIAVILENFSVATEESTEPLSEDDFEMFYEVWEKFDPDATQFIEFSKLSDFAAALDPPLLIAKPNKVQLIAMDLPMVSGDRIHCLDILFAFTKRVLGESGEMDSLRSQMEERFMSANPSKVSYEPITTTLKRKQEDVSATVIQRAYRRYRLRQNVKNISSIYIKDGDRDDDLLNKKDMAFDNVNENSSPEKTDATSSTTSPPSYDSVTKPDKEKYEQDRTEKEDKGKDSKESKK

| SMILES | IC50 [µM] |
| --- | --- |
| CSCC[C@@H]1NC(=O)[C@H](Cc2ccccc2)NC(=O)CNC(=O)[C@H](CC(C)C)NC(=O)[C@@H](NC(=O)[C@@H](N)CC(=O)O)CSSC[C@@H]2NC(=O)[C@@H]3CSSC[C@@H](C(=O)N[C@@H](CCCCN)C(=O)N[C@@H](Cc4ccc(O)cc4)C(=O)N[C@H](C(=O)N[C@@H](Cc4ccccc4)C(N)=O)C(C)C)NC(=O)[C@H](Cc4c[nH]c5ccccc45)NC(=O)[C@H](CCCCN)NC(=O)[C@H](Cc4cnc[nH]4)NC(=O)[C@H]([C@@H](C)O)NC(=O)[C@H](CCCNC(=N)N)NC(=O)[C@H](CO)NC(=O)[C@H](CSSC[C@H](NC(=O)[C@H](CCCCN)NC(=O)[C@H](CCCNC(=N)N)NC1=O)C(=O)N[C@@H](CCCCN)C(=O)N1CCC[C@H]1C(=O)N[C@@H](CC(=O)O)C(=O)N[C@@H](CC(N)=O)C(=O)N[C@@H](CC(=O)O)C(=O)N[C@@H](CCCCN)C(=O)N3)NC(=O)[C@H](C(C)C)NC(=O)[C@H](CC(C)C)NC(=O)[C@H](CC(N)=O)NC(=O)[C@@H]1CCCN1C(=O)[C@H](CCCNC(=N)N)NC2=O (H-DCLGFMRKCKPDNDKCCRPNLVCSRTHKWCKYVF-NH2; disulfide 2-17, 9-23, 16-30) | 0.23 |

Molecular target: Sodium channel protein type 5 subunit alpha (Homo sapiens, UniProt Q14524)
Assay: Inhibition of human Nav1.5 expressed in HEK293 cells assessed as inward peak current by ion-works quattro patch clamp electrophysiology method
Assay type: cell-based
Outline: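 Stable HEK293 line expressing human NaV1.5, recorded by population patch clamp on the IonWorks Quattro.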

Chain of Sodium channel protein type 5 subunit alpha (Q14524 whole entry): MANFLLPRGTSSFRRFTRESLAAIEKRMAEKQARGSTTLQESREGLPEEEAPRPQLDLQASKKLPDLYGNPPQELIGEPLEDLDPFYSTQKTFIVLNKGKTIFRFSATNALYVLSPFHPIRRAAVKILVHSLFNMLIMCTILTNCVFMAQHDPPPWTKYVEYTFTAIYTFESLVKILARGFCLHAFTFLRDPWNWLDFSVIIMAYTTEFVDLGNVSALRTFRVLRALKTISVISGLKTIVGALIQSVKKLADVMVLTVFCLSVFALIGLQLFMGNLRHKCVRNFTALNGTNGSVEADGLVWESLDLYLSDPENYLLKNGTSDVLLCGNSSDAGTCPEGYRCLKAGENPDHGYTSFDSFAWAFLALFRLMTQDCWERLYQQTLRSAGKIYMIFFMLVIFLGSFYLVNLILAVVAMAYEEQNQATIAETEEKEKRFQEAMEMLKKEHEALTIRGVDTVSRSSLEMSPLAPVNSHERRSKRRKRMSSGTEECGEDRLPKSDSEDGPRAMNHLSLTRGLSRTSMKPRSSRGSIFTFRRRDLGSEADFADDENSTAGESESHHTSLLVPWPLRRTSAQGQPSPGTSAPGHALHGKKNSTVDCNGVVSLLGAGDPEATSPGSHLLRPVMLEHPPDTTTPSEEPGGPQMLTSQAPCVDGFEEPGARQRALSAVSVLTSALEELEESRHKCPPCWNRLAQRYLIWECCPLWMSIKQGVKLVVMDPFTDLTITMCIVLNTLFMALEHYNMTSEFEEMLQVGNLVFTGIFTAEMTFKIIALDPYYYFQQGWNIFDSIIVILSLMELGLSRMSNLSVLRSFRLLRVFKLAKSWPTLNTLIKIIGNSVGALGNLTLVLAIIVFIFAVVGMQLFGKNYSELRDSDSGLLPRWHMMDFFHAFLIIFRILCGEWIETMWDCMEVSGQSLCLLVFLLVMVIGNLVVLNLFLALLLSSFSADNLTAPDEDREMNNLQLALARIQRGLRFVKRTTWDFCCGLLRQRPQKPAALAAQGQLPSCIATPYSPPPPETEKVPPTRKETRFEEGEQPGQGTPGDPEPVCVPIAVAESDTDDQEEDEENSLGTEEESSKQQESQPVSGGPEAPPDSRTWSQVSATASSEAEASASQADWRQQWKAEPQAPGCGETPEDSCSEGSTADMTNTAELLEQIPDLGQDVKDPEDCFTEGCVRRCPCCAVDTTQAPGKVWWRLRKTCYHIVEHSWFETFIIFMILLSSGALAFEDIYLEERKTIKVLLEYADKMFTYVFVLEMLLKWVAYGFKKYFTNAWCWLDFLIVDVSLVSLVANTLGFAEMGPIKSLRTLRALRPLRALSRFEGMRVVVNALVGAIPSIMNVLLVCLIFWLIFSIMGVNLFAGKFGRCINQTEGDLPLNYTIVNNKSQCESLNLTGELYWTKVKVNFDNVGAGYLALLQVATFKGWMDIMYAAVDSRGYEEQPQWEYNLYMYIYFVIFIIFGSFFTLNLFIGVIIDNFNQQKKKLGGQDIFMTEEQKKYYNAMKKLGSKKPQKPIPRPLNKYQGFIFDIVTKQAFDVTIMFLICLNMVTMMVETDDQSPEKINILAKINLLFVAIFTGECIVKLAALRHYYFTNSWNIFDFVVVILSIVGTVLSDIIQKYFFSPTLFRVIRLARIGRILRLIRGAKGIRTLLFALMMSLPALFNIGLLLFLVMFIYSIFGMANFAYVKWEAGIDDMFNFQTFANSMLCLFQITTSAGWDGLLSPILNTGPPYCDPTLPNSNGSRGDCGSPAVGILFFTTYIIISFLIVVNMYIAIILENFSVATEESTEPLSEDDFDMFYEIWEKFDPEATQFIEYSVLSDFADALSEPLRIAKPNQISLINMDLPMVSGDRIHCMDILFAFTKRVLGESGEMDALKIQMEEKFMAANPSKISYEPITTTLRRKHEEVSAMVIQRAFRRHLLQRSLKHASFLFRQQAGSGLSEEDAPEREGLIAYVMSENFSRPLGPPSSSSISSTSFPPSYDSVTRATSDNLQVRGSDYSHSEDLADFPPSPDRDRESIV

| SMILES | IC50 [µM] |
| --- | --- |
| CSCC[C@@H]1NC(=O)[C@H](Cc2ccccc2)NC(=O)CNC(=O)[C@H](CC(C)C)NC(=O)[C@@H](NC(=O)[C@@H](N)CC(=O)O)CSSC[C@@H]2NC(=O)[C@@H]3CSSC[C@@H](C(=O)N[C@@H](CCCCN)C(=O)N[C@@H](Cc4ccc(O)cc4)C(=O)N[C@H](C(=O)N[C@@H](Cc4ccccc4)C(N)=O)C(C)C)NC(=O)[C@H](Cc4c[nH]c5ccccc45)NC(=O)[C@H](CCCCN)NC(=O)[C@H](Cc4cnc[nH]4)NC(=O)[C@H]([C@@H](C)O)NC(=O)[C@H](CCCNC(=N)N)NC(=O)[C@H](CO)NC(=O)[C@H](CSSC[C@H](NC(=O)[C@H](CCCCN)NC(=O)[C@H](CCCNC(=N)N)NC1=O)C(=O)N[C@@H](CCCCN)C(=O)N1CCC[C@H]1C(=O)N[C@@H](CC(=O)O)C(=O)N[C@@H](CC(N)=O)C(=O)N[C@@H](CC(=O)O)C(=O)N[C@@H](CCCCN)C(=O)N3)NC(=O)[C@H](C(C)C)NC(=O)[C@H](CC(C)C)NC(=O)[C@H](CC(N)=O)NC(=O)[C@@H]1CCCN1C(=O)[C@H](CCCNC(=N)N)NC2=O (H-DCLGFMRKCKPDNDKCCRPNLVCSRTHKWCKYVF-NH2; disulfide 2-17, 9-23, 16-30) | > 5 |
| CC[C@H](C)[C@@H]1NC(=O)[C@@H]2CSSC[C@@H]3NC(=O)[C@H](C(C)C)NC(=O)[C@H](CC(C)C)NC(=O)[C@H](CC(N)=O)NC(=O)[C@@H]4CCCN4C(=O)[C@H](CCCNC(=N)N)NC(=O)[C@H](CSSC[C@H](NC(=O)[C@@H](N)CC(=O)O)C(=O)N[C@@H](CC(C)C)C(=O)N[C@@H](Cc4c[nH]c5ccccc45)C(=O)N[C@@H](Cc4ccccc4)C(=O)N[C@@H](CCSC)C(=O)N[C@@H](CCCNC(=N)N)C(=O)N[C@@H](CCCCN)C(=O)N2)NC(=O)[C@H](CSSC[C@@H](C(=O)N[C@@H](CCCCN)C(=O)N[C@@H](Cc2ccc(O)cc2)C(=O)N[C@H](C(=O)N[C@@H](Cc2ccccc2)C(N)=O)C(C)C)NC(=O)[C@H](Cc2c[nH]c4ccccc24)NC(=O)[C@H](CCCCN)NC(=O)[C@H](Cc2cnc[nH]2)NC(=O)[C@H]([C@@H](C)O)NC(=O)[C@H](CCCNC(=N)N)NC(=O)[C@H](CO)NC3=O)NC(=O)[C@H](CCCCN)NC(=O)[C@H](CC(=O)O)NC(=O)[C@H](CC(N)=O)NC(=O)[C@H](CC(=O)O)NC(=O)[C@@H]2CCCN2C1=O (H-DCLWFMRKCIPDNDKCCRPNLVCSRTHKWCKYVF-NH2; disulfide 2-17, 9-23, 16-30) | > 5 |
| CC[C@H](C)[C@@H]1NC(=O)[C@@H]2CSSC[C@@H]3NC(=O)[C@H](C(C)C)NC(=O)[C@H](CC(C)C)NC(=O)[C@H](CCCNC(=N)N)NC(=O)[C@@H]4CCCN4C(=O)[C@H](CCCNC(=N)N)NC(=O)[C@H](CSSC[C@H](NC(=O)[C@@H](N)CC(=O)O)C(=O)N[C@@H](CC(C)C)C(=O)NCC(=O)N[C@@H](Cc4ccccc4)C(=O)N[C@@H](CCSC)C(=O)N[C@@H](CCCNC(=N)N)C(=O)N[C@@H](CCCCN)C(=O)N2)NC(=O)[C@H](CSSC[C@@H](C(=O)N[C@@H](CCCCN)C(=O)N[C@@H](Cc2ccc(O)cc2)C(=O)N[C@H](C(=O)N[C@@H](Cc2ccccc2)C(N)=O)C(C)C)NC(=O)[C@H](Cc2c[nH]c4ccccc24)NC(=O)[C@H](CCCCN)NC(=O)[C@H](Cc2cnc[nH]2)NC(=O)[C@H]([C@@H](C)O)NC(=O)[C@H](CCCNC(=N)N)NC(=O)[C@H](CO)NC3=O)NC(=O)[C@H](CCCCN)NC(=O)[C@H](CC(=O)O)NC(=O)[C@H](CC(N)=O)NC(=O)[C@H](CC(=O)O)NC(=O)[C@@H]2CCCN2C1=O (H-DCLGFMRKCIPDNDKCCRPRLVCSRTHKWCKYVF-NH2; disulfide 2-17, 9-23, 16-30) | > 5 |
| CC[C@H](C)[C@@H]1NC(=O)[C@@H]2CSSC[C@@H]3NC(=O)[C@H](C(C)C)NC(=O)[C@H](CC(C)C)NC(=O)[C@H](CC(N)=O)NC(=O)[C@@H]4CCCN4C(=O)[C@H](CCCNC(=N)N)NC(=O)[C@H](CSSC[C@H](NC(=O)[C@@H](N)CC(=O)O)C(=O)N[C@@H](CC(C)C)C(=O)NCC(=O)N[C@@H](Cc4ccccc4)C(=O)N[C@@H](CCSC)C(=O)N[C@@H](CCCNC(=N)N)C(=O)N[C@@H](CCCCN)C(=O)N2)NC(=O)[C@H](CSSC[C@@H](C(=O)N[C@@H](CCCCN)C(=O)N[C@@H](CCCNC(=N)N)C(=O)N[C@H](C(=O)N[C@@H](Cc2ccccc2)C(N)=O)C(C)C)NC(=O)[C@H](Cc2c[nH]c4ccccc24)NC(=O)[C@H](CCCCN)NC(=O)[C@H](Cc2cnc[nH]2)NC(=O)[C@H]([C@@H](C)O)NC(=O)[C@H](CCCNC(=N)N)NC(=O)[C@H](CO)NC3=O)NC(=O)[C@H](CCCCN)NC(=O)[C@H](CC(=O)O)NC(=O)[C@H](CC(N)=O)NC(=O)[C@H](CC(=O)O)NC(=O)[C@@H]2CCCN2C1=O (H-DCLGFMRKCIPDNDKCCRPNLVCSRTHKWCKRVF-NH2; disulfide 2-17, 9-23, 16-30) | > 5 |
| CC[C@H](C)[C@@H]1NC(=O)[C@@H]2CSSC[C@@H]3NC(=O)[C@H](C(C)C)NC(=O)[C@H](CC(C)C)NC(=O)[C@H](CC(N)=O)NC(=O)[C@@H]4CCCN4C(=O)[C@H](CCCNC(=N)N)NC(=O)[C@H](CSSC[C@H](NC(=O)[C@@H](N)CC(=O)O)C(=O)N[C@@H](CC(C)C)C(=O)NCC(=O)N[C@@H](Cc4ccccc4)C(=O)N[C@@H](CCSC)C(=O)N[C@@H](CCCNC(=N)N)C(=O)N[C@@H](CCCCN)C(=O)N2)NC(=O)[C@H](CSSC[C@@H](C(=O)N[C@@H](CCCCN)C(=O)N[C@@H](Cc2ccc(O)cc2)C(=O)N[C@H](C(=O)N[C@@H](Cc2ccccc2)C(N)=O)C(C)C)NC(=O)[C@H](Cc2c[nH]c4ccccc24)NC(=O)[C@H](CCCCN)NC(=O)[C@H](Cc2c[nH]c4ccccc24)NC(=O)[C@H]([C@@H](C)O)NC(=O)[C@H](CCCNC(=N)N)NC(=O)[C@H](CO)NC3=O)NC(=O)[C@H](CCCCN)NC(=O)[C@H](CC(=O)O)NC(=O)[C@H](CC(N)=O)NC(=O)[C@H](CC(=O)O)NC(=O)[C@@H]2CCCN2C1=O (H-DCLGFMRKCIPDNDKCCRPNLVCSRTWKWCKYVF-NH2; disulfide 2-17, 9-23, 16-30) | > 5 |
| CC[C@H](C)[C@@H]1NC(=O)[C@@H]2CSSC[C@@H]3NC(=O)[C@H](C(C)C)NC(=O)[C@H](CC(C)C)NC(=O)[C@H](CC(N)=O)NC(=O)[C@@H]4CCCN4C(=O)[C@H](CCCNC(=N)N)NC(=O)[C@H](CSSC[C@H](NC(=O)[C@@H](N)CC(=O)O)C(=O)N[C@@H](CC(C)C)C(=O)NCC(=O)N[C@@H](Cc4ccccc4)C(=O)N[C@@H](CCSC)C(=O)N[C@@H](CCCNC(=N)N)C(=O)N[C@@H](CCCCN)C(=O)N2)NC(=O)[C@H](CSSC[C@@H](C(=O)N[C@@H](CCCCN)C(=O)N[C@@H](Cc2ccc(O)cc2)C(=O)N[C@H](C(=O)N[C@@H](Cc2ccccc2)C(=O)N[C@@H](CCC(=O)O)C(N)=O)C(C)C)NC(=O)[C@H](Cc2c[nH]c4ccccc24)NC(=O)[C@H](CCCCN)NC(=O)[C@H](Cc2c[nH]cn2)NC(=O)[C@H]([C@@H](C)O)NC(=O)[C@H](CCCNC(=N)N)NC(=O)[C@H](CO)NC3=O)NC(=O)[C@H](CCCCN)NC(=O)[C@H](CC(=O)O)NC(=O)[C@H](CC(N)=O)NC(=O)[C@H](CC(=O)O)NC(=O)[C@@H]2CCCN2C1=O | > 5 |
| CSCC[C@@H]1NC(=O)[C@H](Cc2ccccc2)NC(=O)CNC(=O)[C@H](CC(C)C)NC(=O)[C@@H](NC(=O)[C@@H](N)CC(=O)O)CSSC[C@@H]2NC(=O)[C@@H]3CSSC[C@@H](C(=O)N[C@@H](CCCCN)C(=O)N[C@@H](Cc4ccc(O)cc4)C(=O)N[C@H](C(=O)N[C@@H](Cc4ccccc4)C(N)=O)C(C)C)NC(=O)[C@H](Cc4c[nH]c5ccccc45)NC(=O)[C@H](CCCCN)NC(=O)[C@H](Cc4cnc[nH]4)NC(=O)[C@H]([C@@H](C)O)NC(=O)[C@H](CCCNC(=N)N)NC(=O)[C@H](CO)NC(=O)[C@H](CSSC[C@H](NC(=O)[C@H](CCCCN)NC(=O)[C@H](CCCNC(=N)N)NC1=O)C(=O)N[C@@H]([C@@H](C)O)C(=O)N1CCC[C@H]1C(=O)N[C@@H](CC(=O)O)C(=O)N[C@@H](CC(N)=O)C(=O)N[C@@H](CC(=O)O)C(=O)N[C@@H](CCCCN)C(=O)N3)NC(=O)[C@H](C(C)C)NC(=O)[C@H](CC(C)C)NC(=O)[C@H](CC(N)=O)NC(=O)[C@@H]1CCCN1C(=O)[C@H](CCCNC(=N)N)NC2=O (H-DCLGFMRKCTPDNDKCCRPNLVCSRTHKWCKYVF-NH2; disulfide 2-17, 9-23, 16-30) | > 5 |
| CC[C@H](C)[C@@H]1NC(=O)[C@@H]2CSSC[C@@H]3NC(=O)[C@H](C(C)C)NC(=O)[C@H](CC(C)C)NC(=O)[C@H](CC(N)=O)NC(=O)[C@@H]4CCCN4C(=O)[C@H](CCCNC(=N)N)NC(=O)[C@H](CSSC[C@H](NC(=O)[C@@H](N)CCC(=O)O)C(=O)N[C@@H](CC(C)C)C(=O)NCC(=O)N[C@@H](Cc4ccccc4)C(=O)N[C@@H](CCSC)C(=O)N[C@@H](CCCNC(=N)N)C(=O)N[C@@H](CCCCN)C(=O)N2)NC(=O)[C@H](CSSC[C@@H](C(=O)N[C@@H](CCCCN)C(=O)N[C@@H](Cc2ccc(O)cc2)C(=O)N[C@H](C(=O)N[C@@H](Cc2ccccc2)C(N)=O)C(C)C)NC(=O)[C@H](Cc2c[nH]c4ccccc24)NC(=O)[C@H](CCCCN)NC(=O)[C@H](Cc2cnc[nH]2)NC(=O)[C@H]([C@@H](C)O)NC(=O)[C@H](CCCNC(=N)N)NC(=O)[C@H](CO)NC3=O)NC(=O)[C@H](CCCCN)NC(=O)[C@H](CC(=O)O)NC(=O)[C@H](CC(N)=O)NC(=O)[C@H](CC(=O)O)NC(=O)[C@@H]2CCCN2C1=O (H-ECLGFMRKCIPDNDKCCRPNLVCSRTHKWCKYVF-NH2; disulfide 2-17, 9-23, 16-30) | > 5 |
